One may read the IC50 as the concentration needed to halve the response being measured.

Our source for the IC50 and Selectivity ratio values is ChEMBL document CHEMBL1134547 (J Med Chem, 2001).

In test [1] the target is T1, Bifunctional dihydrofolate reductase-thymidylate synthase (Toxoplasma gondii, UniProt Q07422).
T1 sequence (Q07422 whole entry): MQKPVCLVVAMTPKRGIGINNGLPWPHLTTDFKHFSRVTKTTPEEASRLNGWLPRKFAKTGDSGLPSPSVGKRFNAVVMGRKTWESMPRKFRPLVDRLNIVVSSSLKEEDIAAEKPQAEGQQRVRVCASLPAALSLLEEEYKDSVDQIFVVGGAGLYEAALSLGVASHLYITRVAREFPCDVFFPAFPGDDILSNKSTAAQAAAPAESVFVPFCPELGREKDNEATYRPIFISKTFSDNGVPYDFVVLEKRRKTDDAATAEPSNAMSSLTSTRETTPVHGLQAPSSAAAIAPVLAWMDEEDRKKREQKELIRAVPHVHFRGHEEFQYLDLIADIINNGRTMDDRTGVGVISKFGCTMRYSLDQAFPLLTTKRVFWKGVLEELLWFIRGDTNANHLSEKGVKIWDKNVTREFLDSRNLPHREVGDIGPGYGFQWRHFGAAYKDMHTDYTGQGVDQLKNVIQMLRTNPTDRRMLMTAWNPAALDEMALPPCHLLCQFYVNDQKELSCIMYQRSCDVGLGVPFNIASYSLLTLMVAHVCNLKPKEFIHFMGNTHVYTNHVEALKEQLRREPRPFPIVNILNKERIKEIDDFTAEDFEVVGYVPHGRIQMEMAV
In words: Inhibitory activity against dihydrofolate reductase DHFR in Toxoplasma gondii.

For test [2], the target named is T2, Dihydrofolate reductase (Mycobacterium avium, UniProt O30463).
T2 sequence (O30463 whole entry): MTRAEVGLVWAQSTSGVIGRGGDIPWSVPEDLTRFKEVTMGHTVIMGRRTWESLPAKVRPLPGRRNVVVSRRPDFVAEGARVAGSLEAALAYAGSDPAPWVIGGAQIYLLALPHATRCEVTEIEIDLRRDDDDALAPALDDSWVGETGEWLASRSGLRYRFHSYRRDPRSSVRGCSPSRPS
The experiment in a line: Inhibitory activity against dihydrofolate reductase DHFR in Mycobacterium avium.

Test [3] can be described thus: Selectivity ratio of IC50(rat liver)/IC50(Mycobacterium avium).
Test [4] concerns the target T3, Dihydrofolate reductase (Rattus norvegicus, UniProt Q920D2).
T3 sequence (Q920D2 whole entry): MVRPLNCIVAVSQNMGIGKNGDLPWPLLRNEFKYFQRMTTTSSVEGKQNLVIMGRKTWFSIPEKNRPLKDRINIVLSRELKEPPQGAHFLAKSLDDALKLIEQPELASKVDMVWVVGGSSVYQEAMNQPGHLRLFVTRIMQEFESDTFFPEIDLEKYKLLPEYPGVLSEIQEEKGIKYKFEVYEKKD
The experiment in a line: Inhibitory activity against dihydrofolate reductase DHFR in rat liver.

A short description of test [5]: Inhibition of dihydrofolate reductase DHFR in Pneumocystis carinii. The essentials:
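Spectrophotometric DHFR assay following enzymatic reduction of dihydrofolate to tetrahydrofolate with NADPH cofactor. 1 mL mixture in phosphate buffer (40.7 mM, pH 7.4) containing NADPH (0.117 mM), dihydrofolate (0.092 mM), 2-mercaptoethanol (8.9 mM) and 0.018 units DHFR. IC50 is the drug concentration that halves the reduction rate relative to control.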

With `CCc1nc(N)nc(N)c1-c1ccc(Cl)c(/N=N/N(CCOC(C)=O)Cc2cccc([N+](=O)[O-])c2)c1`, the IC50 was determined as 830 nM in test [1], 3690 nM against Dihydrofolate reductase [2], 1610 nM at Dihydrofolate reductase [4] and 1300 nM in test [5]. The Selectivity ratio in test [3] was 0.44.
The matching figures for `CCc1nc(N)nc(N)c1-c1ccc(Cl)c(/N=N/N(CCOC(C)=O)Cc2ccncc2)c1`: 640 nM, 2030 nM, 6190 nM, 3460 nM and 3.05.
Compound `CCc1nc(N)nc(N)c1-c1ccc(Cl)c(/N=N/N(CCO)Cc2ccccc2)c1` yielded an IC50 in test [5] of 260 nM.
In the case of `CCc1nc(N)nc(N)c1-c1ccc(Cl)c(/N=N/N(CCO)[C@H](C)c2ccccc2)c1`, the IC50 in test [1] turned out to be 1470 nM; against Dihydrofolate reductase [4], 6440 nM; in test [5] it was 1090 nM.
For the compound `CCc1nc(N)nc(N)c1-c1ccc(Cl)c(/N=N/N(CCCO)Cc2ccccc2)c1`, the IC50 in test [1] was 2010 nM; against Dihydrofolate reductase [2], 3900 nM; on Dihydrofolate reductase [4] it was 7350 nM; in test [5], 680 nM. In test [3], the Selectivity ratio came out at 1.88.
Consider `CCc1nc(N)nc(N)c1-c1ccc(Cl)c(/N=N/N(CCOC(C)=O)Cc2cccc(C)c2)c1`, for which the IC50 in test [1] is 5390 nM; against Dihydrofolate reductase [2], 25200 nM; against Dihydrofolate reductase [4], 5800 nM; in test [5], 5290 nM. In test [3], the Selectivity ratio was determined as 0.23.
Turning to `CCc1nc(N)nc(N)c1-c1ccc(Cl)c(/N=N/N(CCOC(C)=O)Cc2cc(OC)cc(OC)c2)c1`, the IC50 in test [1] amounted to 378 nM; against Dihydrofolate reductase [2], 4360 nM; against Dihydrofolate reductase [4] it was 845 nM; in test [5], 860 nM. The Selectivity ratio in test [3] turned out to be 0.19.
For `CCc1nc(N)nc(N)c1-c1ccc(Cl)c(/N=N/N(CCO)[C@@H](C)c2ccccc2)c1`, the figures for the half-maximal inhibitory concentration (IC50) (in test [1]; against Dihydrofolate reductase [4]; in test [5]) were 2700 nM, 6510 nM and 1260 nM, respectively.
Take `CCc1nc(N)nc(N)c1-c1ccc(Cl)c(/N=N/N(CCOC(C)=O)Cc2ccccc2F)c1`: the 50% inhibitory concentration (IC50) in test [1] is 7800 nM; against Dihydrofolate reductase [4] it was 14900 nM; in test [5] it was 92000 nM.
With `CCc1nc(N)nc(N)c1-c1ccc(Cl)c(/N=N/N(CCOC(C)=O)Cc2ccc([N+](=O)[O-])cc2)c1`, the 50% inhibitory concentration (IC50) was determined as 850 nM in test [1], 5340 nM at Dihydrofolate reductase [2], 3330 nM against Dihydrofolate reductase [4] and 1210 nM in test [5]. Moreover, in test [3], the Selectivity ratio is 0.62.
For `CCc1nc(N)nc(N)c1-c1ccc(Cl)c(/N=N/N(CCOC(=O)C(C)C)Cc2ccccc2)c1`, the concentration for half-maximal inhibition (IC50) in test [1] was 660 nM; at Dihydrofolate reductase [4] it was 3700 nM; in test [5] it was 1200 nM.
The matching figures for `CCc1nc(N)nc(N)c1-c1ccc(Cl)c(/N=N/N(CCOC(C)=O)Cc2cccc3ccccc23)c1`: 200 nM, 280 nM and 53 nM.
Consider `CCc1nc(N)nc(N)c1-c1ccc(Cl)c(/N=N/N(CCOC(C)=O)Cc2ccc(F)cc2)c1`, for which the IC50 is 4400 nM in test [1], 7460 nM on Dihydrofolate reductase [2], 3830 nM against Dihydrofolate reductase [4] and 1910 nM in test [5]. Besides, the Selectivity ratio in test [3] amounted to 0.51.
`CCc1nc(N)nc(N)c1-c1ccc(Cl)c(/N=N/N(C)C)c1` gave an IC50 in test [5] of 2800 nM.
Consider `CCc1nc(N)nc(N)c1-c1ccc(Cl)c(/N=N/N(CCOC(C)=O)Cc2ccccc2Cl)c1`, for which the IC50 is 6100 nM in test [1], 8400 nM on Dihydrofolate reductase [4] and 4700 nM in test [5].
As for `CCc1nc(N)nc(N)c1-c1ccc(Cl)cc1` [PYRIMETHAMINE], the IC50 in test [5] came out at 3650 nM.
On to `CCc1nc(N)nc(N)c1-c1ccc(Cl)c(/N=N/N(CCOC(C)=O)Cc2ccc(C(F)(F)F)cc2)c1`, for which the 50% inhibitory concentration (IC50) in test [1] was found to be 2540 nM; at Dihydrofolate reductase [4] it was 6620 nM; in test [5], 1350 nM.
In the case of `CCC(=O)OCCN(Cc1ccccc1)/N=N/c1cc(-c2c(N)nc(N)nc2CC)ccc1Cl`, the results for the IC50 (in test [1]; against Dihydrofolate reductase [4]; in test [5]) were 700 nM, 3300 nM and 1300 nM, respectively.
Consider `CCc1nc(N)nc(N)c1-c1ccc(Cl)c(/N=N/N(CCOC(C)=O)Cc2cccc(F)c2)c1`, for which the IC50 in test [1] is 1250 nM; on Dihydrofolate reductase [2], 4070 nM; against Dihydrofolate reductase [4], 3870 nM; in test [5], 2220 nM. Besides, the Selectivity ratio in test [3] came to 0.95.
Take `CCc1nc(N)nc(N)c1-c1ccc(Cl)c(/N=N/N(CCO)CCc2ccccc2)c1`: the IC50 in test [1] turned out to be 1790 nM; on Dihydrofolate reductase [2], 5420 nM; at Dihydrofolate reductase [4] it was 4670 nM; in test [5] it was 480 nM. The Selectivity ratio in test [3] came out at 0.86.
Take `CCc1nc(N)nc(N)c1-c1ccc(Cl)c(/N=N/N(CCOC(C)=O)Cc2ccc(OC)cc2)c1`: the IC50 is 440 nM in test [1] and 2100 nM on Dihydrofolate reductase [4].
For `CCc1nc(N)nc(N)c1-c1ccc(Cl)c(/N=N/N(CCOC(=O)c2ccccc2)Cc2ccccc2)c1`, the IC50 in test [1] amounted to 220 nM; on Dihydrofolate reductase [4] it was 690 nM; in test [5], 850 nM.
On to `CCc1nc(N)nc(N)c1-c1ccc(Cl)c(/N=N/N(CCOC(C)=O)Cc2ccc3ccccc3c2)c1`, for which the IC50 in test [1] amounted to 1050 nM; against Dihydrofolate reductase [4] it was 620 nM; in test [5], 590 nM.
Turning to `CCc1nc(N)nc(N)c1-c1ccc(Cl)c(/N=N/N(CCOC(C)=O)Cc2ccccc2C)c1`, the IC50 in test [1] was 830 nM; against Dihydrofolate reductase [2], 24500 nM; against Dihydrofolate reductase [4], 11200 nM; in test [5], 11100 nM.
As for `CCc1nc(N)nc(N)c1-c1ccc(Cl)c(/N=N/N(CCOC(C)=O)Cc2ccc(OC)c(OC)c2)c1`, the IC50 in test [1] was 80 nM; against Dihydrofolate reductase [4], 390 nM; in test [5], 1400 nM.
For `CCc1nc(N)nc(N)c1-c1ccc(Cl)c(/N=N/N(CCOC(C)=O)Cc2ccc(Cl)cc2)c1`, the IC50 in test [1] stood at 800 nM; against Dihydrofolate reductase [4], 1800 nM; in test [5] it was 940 nM.
`CCc1nc(N)nc(N)c1-c1ccc(Cl)c(/N=N/N(CCOC(C)=O)Cc2cc(OC)c(OC)c(OC)c2)c1`: the IC50 in test [1] amounted to 70 nM; on Dihydrofolate reductase [4] it was 450 nM; in test [5], 1500 nM.
In the case of `CCc1nc(N)nc(N)c1-c1ccc(Cl)c(/N=N/N(CCOC(C)=O)Cc2cccc(Cl)c2)c1`, the IC50 in test [1] is 1160 nM; against Dihydrofolate reductase [4], 1290 nM; in test [5] it was 580 nM.
Take `CCc1nc(N)nc(N)c1-c1ccc(Cl)c(/N=N/N(CCOC(C)=O)Cc2ccc(C)cc2)c1`: the concentration for half-maximal inhibition (IC50) worked out at 630 nM in test [1], 4430 nM at Dihydrofolate reductase [2], 3850 nM on Dihydrofolate reductase [4] and 1700 nM in test [5]. In addition, in test [3], the Selectivity ratio worked out at 0.87.
